# Published values collected from several papers.
Compound,tested on,assay,test system,conditions,measurement,result
COc1cccc(/C=N/N2C(=O)c3ccccc3NC2c2cccc(OC)c2O)c1O (stereo not shown),Mycolicibacterium smegmatis,"microbial growth, broth dilution",ATCC700084,72 h,MIC,> 256 µg/mL
COc1cc(Cc2cnc(N)nc2N)cc(OC)c1OC,Toxoplasma gondii,"parasite growth, fluorescence",HS27,"96 h, intracellular",IC50,11.8 µg/mL
NNC(=O)c1ccncc1,Mycolicibacterium smegmatis,"microbial growth, broth dilution",ATCC700084,,MIC,117 µM
COC1=CC(=O)c2ccccc2C1=O,Candida tropicalis,"microbial growth, broth dilution",ATCC13803,24 h,MIC,12.5 µg/mL
CC(=O)N1N=C(c2ccc(NS(=O)(=O)c3ccc4oc(=O)ccc4c3)cc2)CC1c1ccc(Br)cc1 (stereo not shown),Toxoplasma gondii,"parasite growth, fluorescence",HS27,"96 h, intracellular",IC50,< 3.91 µg/mL
C[C@@H]1[C@H](O)[C@@H](C)/C=C/C=C/C=C/C=C/C=C/C=C/C=C/[C@H](O[C@@H]2O[C@H](C)[C@@H](O)[C@H](N)[C@@H]2O)C[C@@H]2O[C@](O)(C[C@@H](O)C[C@@H](O)[C@H](O)CC[C@@H](O)C[C@@H](O)CC(=O)O[C@H]1C)C[C@H](O)[C@H]2C(=O)O,Candida tropicalis,"microbial growth, broth dilution",ATCC13803,24 h,MIC,4 µg/mL
COc1cc2nc(N3CCN(C(=O)C4COc5ccccc5O4)CC3)nc(N)c2cc1OC (stereo not shown),SUNE1,"cell growth or viability, MTT",,48 h,IC50,8.89 µM
Cc1c(C(=O)O)ccc2c3n(nc12)[C@@H]1[C@H](C3)N(CC2CC2)[C@@]2(C(=O)Nc3cc(Cl)ccc32)[C@H]1c1cccc(Cl)c1F,UACC-812,cell growth or viability,,,GI50,0.00119 µM
Cc1cc(/C=C/C#N)cc(C)c1Nc1ccnc(Nc2ccc(C#N)cc2)n1,SUNE1,"cell growth or viability, MTT",,48 h,IC50,19.1 µM
C=CC(=O)NC1CCN(c2ncc3ncnc(Nc4ccc(Oc5ccc6c(c5)ncn6C)c(C)c4)c3n2)CC1,Panc1005,cell growth or viability,,,EC50,0.0396 µM
